Measured values taken from ChEMBL document CHEMBL1137390, “Structure-based design of potent small-molecule inhibitors of anti-apoptotic Bcl-2 proteins” (J Med Chem, 2006).

Experiments:
[1] = molecular target: T1, Apoptosis regulator Bcl-2 (Homo sapiens, UniProt P10415); assay: Displacement of FAM-Bid from human Bcl2 by FP assay
How it was run: (§1)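 Competitive fluorescence-polarization binding assay against the recombinant anti-apoptotic protein. Values are reported as Ki ± SD from three to seven independent experiments per compound.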

[2] = molecular target: T1, Apoptosis regulator Bcl-2; assay: Binding affinity to human Bcl2 by ELISA
PC-3 [3] = assay: Induction of apoptosis in human PC3 cell at 20 uM by TUNEL assay; assay type: functional
How it was run: (§2)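 PC-3 prostate cancer cells were exposed to compound for 4 days, with an untreated control included. Apoptosis was scored by TUNEL using flow cytometry: the BrdU-FITC-positive fraction (M1 marker) is given as the percentage of apoptotic cells.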

PC-3 [4] = assay: Induction of apoptosis in human PC3 cell at 5 uM by TUNEL assay; assay type: functional; how it was run: as §2
[5] = molecular target: Induced myeloid leukemia cell differentiation protein Mcl-1 (Homo sapiens, UniProt Q07820); assay: Displacement of FAM-Bid from human Mcl1 by FP assay
Induced myeloid leukemia cell differentiation protein Mcl-1, sequence (Q07820 whole entry): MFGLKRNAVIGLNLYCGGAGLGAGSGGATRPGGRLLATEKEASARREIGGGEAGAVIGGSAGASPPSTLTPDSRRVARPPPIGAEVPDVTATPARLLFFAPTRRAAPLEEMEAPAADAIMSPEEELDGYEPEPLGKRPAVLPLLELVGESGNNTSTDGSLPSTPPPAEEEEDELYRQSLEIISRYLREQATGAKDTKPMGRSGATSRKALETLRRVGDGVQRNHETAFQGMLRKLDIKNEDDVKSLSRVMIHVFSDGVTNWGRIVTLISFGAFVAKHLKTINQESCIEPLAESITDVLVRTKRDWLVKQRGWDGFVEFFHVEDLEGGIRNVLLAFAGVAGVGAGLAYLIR

PC-3 [6] = assay: Induction of apoptosis in human PC3 cell at 1.25 uM by TUNEL assay; assay type: functional; how it was run: as §2
Bcl-2-like protein 1 = Bcl-2-like protein 1 (Homo sapiens, UniProt Q07817); assay: Displacement of FAM-Bak from human Bcl-xL by FP assay; how it was run: as §1
Bcl-2-like protein 1, sequence (Q07817 whole entry): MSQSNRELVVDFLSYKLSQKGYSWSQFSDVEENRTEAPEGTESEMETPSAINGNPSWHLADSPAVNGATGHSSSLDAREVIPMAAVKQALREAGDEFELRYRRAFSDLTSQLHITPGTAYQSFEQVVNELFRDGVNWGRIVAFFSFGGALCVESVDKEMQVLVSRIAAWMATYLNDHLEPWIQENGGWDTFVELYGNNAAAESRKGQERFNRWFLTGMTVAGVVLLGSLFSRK

T1 sequence (P10415 whole entry): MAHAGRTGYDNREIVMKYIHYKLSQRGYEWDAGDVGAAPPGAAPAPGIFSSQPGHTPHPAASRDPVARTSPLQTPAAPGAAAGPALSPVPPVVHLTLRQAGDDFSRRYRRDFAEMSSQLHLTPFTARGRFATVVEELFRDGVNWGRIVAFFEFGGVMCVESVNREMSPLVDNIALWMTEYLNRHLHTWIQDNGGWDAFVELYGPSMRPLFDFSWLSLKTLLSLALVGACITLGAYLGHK

With `CC(C)c1cc(C(=O)Nc2ccccc2)c(O)c(O)c1O` the Ki [1] was 24100 nM and the IC50 [2] was 53100 nM.

`O=C(Nc1ccccc1)c1cc(Cc2ccccc2)c(O)c(O)c1O` gave a Ki [1] of 8300 nM and an IC50 [2] of 7200 nM.

Molecule `COc1c(Cc2ccccc2C(C)C)cc(C(=O)Nc2ccc(S(=O)(=O)c3ccccc3C(C)(C)C)cc2)c(OC)c1OC` has a Ki [1] of 25000 nM and an Activity (PC-3 [3]) of 1.2%.

In the case of `O=C(Nc1ccc(S(=O)(=O)c2ccccc2)cc1)c1cc(Cc2ccccc2)c(O)c(O)c1O`, the Ki [1] is reported as 930 nM and the IC50 [2] is reported as 1600 nM.

With `CC(C)c1ccccc1Cc1cc(C(=O)Nc2ccc(S(=O)(=O)c3ccccc3C(C)(C)C)cc2)c(O)c(O)c1O` the Activity (PC-3 [4]) was 89.5%, the Ki [1] was 290 nM and the IC50 [5] was 1030 nM. For the same molecule, the Ki [5] was 260 nM, the Activity (PC-3 [6]) was 11.2% and the IC50 [2] was 700 nM. For the same molecule, the IC50 (Bcl-2-like protein 1) was 6580 nM and the Ki (Bcl-2-like protein 1) was 1110 nM.

With `CC[C@H](C)[C@H](NC(=O)[C@H](CC(N)=O)NC(=O)[C@H](CCCN=C(N)N)NC(=O)[C@@H](NC(=O)[C@@H](NC(=O)[C@H](CC(=O)O)NC(=O)[C@H](CCC(=O)O)NC(=O)[C@@H](N)CCC(N)=O)[C@@H](C)CC)[C@@H](C)CC)C(=O)N[C@@H](C)C(=O)N[C@@H](CCCN=C(N)N)C(=O)N[C@@H](Cc1c[nH]cn1)C(=O)N[C@@H](CC(C)C)C(=O)N[C@@H](C)C(=O)N[C@@H](CCC(N)=O)C(=O)N[C@H](C(=O)NCC(=O)N[C@@H](CC(=O)O)C(=O)N[C@@H](CO)C(=O)N[C@@H](CCSC)C(=O)N[C@@H](CC(=O)O)C(=O)N[C@@H](CCCN=C(N)N)C(=O)O)C(C)C` the IC50 [5] was 52 nM and the Ki [5] was 12 nM.

With `Cc1cc2c(C(C)C)c(O)c(O)c(C=O)c2c(O)c1-c1c(C)cc2c(C(C)C)c(O)c(O)c(C=O)c2c1O` [GOSSYPOL] the Ki [5] was 180 nM and the Ki (Bcl-2-like protein 1) was 480 nM.
